# Laboratory results taken from ChEMBL document CHEMBL1123180, “Improved glucose tolerance in rats treated with oxazolidinediones” (1986).
# Activity calls are given as the source filed them. No cut-off for these calls is given here.
# Columns and labels:
# Rattus norvegicus [1] = assay: Ability to lower blood sugar level at the dose of 5 mg/kg in fasted rats, by using glucose tolerance test(GTT); assay type: functional
# Method in brief: (§1)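 Male albino rats, groups of five or six, fasted 18–24 h. Glucose 1 g/kg given ip; test drug (0.1 to 100 mg/kg) or water (controls) given orally. Tail-vein blood sampled over 0–3 h; glucose (mg/100 mL) measured by Autoanalyser ferricyanide method. Value is percent lowering of blood glucose vs controls at 0.5 h; a lowering of ≥9% is needed for P = 0.05.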
# Rattus norvegicus [2] = assay: Ability to lower blood sugar level at the dose of 100 mg/kg in fasted rats, by using glucose tolerance test(GTT); NA=Inactive; assay type: functional, organism-based; design: dose 100 mg/kg; method in brief: as §1
# Rattus norvegicus [3] = assay: Ability to lower blood sugar level at the dose of 100 mg/kg in fasted rats, by using glucose tolerance test(GTT); assay type: functional; method in brief: as §1
# Rattus norvegicus [4] = assay: Compound was tested for the ability to lower blood sugar level at the dose of 10 mg/kg in fasted rats, by using glucose tolerance test(GTT); NA=Inactive; assay type: functional, organism-based; design: dose 10 mg/kg; method in brief: as §1
# Rattus norvegicus [5] = assay: Ability to lower blood sugar level at the dose of 10 mg/kg in fasted rats, by using glucose tolerance test(GTT); assay type: functional; method in brief: as §1
# Rattus norvegicus [6] = assay: Ability to lower blood sugar level at the dose of 25 mg/kg in fasted rats, by using glucose tolerance test(GTT); NA=Inactive; assay type: functional, organism-based; design: dose 25 mg/kg; method in brief: as §1
# Rattus norvegicus [7] = assay: Compound was tested for the ability to lower blood sugar level at the dose of 1 mg/kg in fasted rats, by using glucose tolerance test(GTT); assay type: functional; method in brief: as §1
# Rattus norvegicus [8] = assay: Compound was tested for the ability to lower blood sugar level at the dose of 100 mg/kg in fasted rats, by using glucose tolerance test(GTT); NA=Inactive; assay type: functional, organism-based; design: dose 100 mg/kg
# Method in brief: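 Male albino rats (groups of five or six) fasted 18–24 h, given glucose 1 g/kg ip plus oral drug (range 0.1–100 mg/kg) or water for controls. Tail-vein blood glucose sampled over 0–3 h, read by ferricyanide autoanalyser method. Value is percent blood glucose lowering vs controls at 0.5 h; ≥9% lowering needed for significance at P = 0.05.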
# Rattus norvegicus [9] = assay: Ability to lower blood sugar level at the dose of 25 mg/kg in fasted rats, by using glucose tolerance test(GTT); assay type: functional; method in brief: as §1
# Rattus norvegicus [10] = assay: Ability to lower blood sugar level at the dose of 2.5 mg/kg in fasted rats, by using glucose tolerance test(GTT); assay type: functional; method in brief: as §1
# Rattus norvegicus [11] = assay: Ability to lower blood sugar level at the dose of 10 mg/kg in fasted rats, by using glucose tolerance test(GTT); NA=Inactive; assay type: functional, organism-based; design: dose 10 mg/kg; method in brief: as §1
# Rattus norvegicus [12] = assay: Compound was tested for the ability to lower blood sugar level at the dose of 50 mg/kg in fasted rats, by using glucose tolerance test(GTT); assay type: functional; method in brief: as §1
# Rattus norvegicus [13] = assay: Compound was tested for the ability to lower blood sugar level at the dose of 100 mg/kg in fasted rats, by using glucose tolerance test(GTT); assay type: functional; method in brief: as §1
# Rattus norvegicus [14] = assay: Compound was tested for the ability to lower blood sugar level at the dose of 25 mg/kg in fasted rats, by using glucose tolerance test(GTT); NA=Inactive; assay type: functional, organism-based; design: dose 25 mg/kg; method in brief: as §1
# Rattus norvegicus [15] = assay: Compound was tested for the ability to lower blood sugar level at the dose of 0.63 mg/kg in fasted rats, by using glucose tolerance test(GTT); assay type: functional; method in brief: as §1
smiles,measurement,setting,value
CC(=O)Nc1ccccc1C1OC(=O)NC1=O (configuration not stated),Blood sugar lowering,Rattus norvegicus [1],14%
O=C1NC(=O)C(c2ccccc2)N1 (configuration not stated),Blood sugar lowering,Rattus norvegicus [2],inactive
CN1C(=O)OC(c2ccccc2)C1=O (configuration not stated),Blood sugar lowering,Rattus norvegicus [2],inactive
CCOc1ccc(F)cc1C1OC(=O)NC1=O (configuration not stated),Blood sugar lowering,Rattus norvegicus [1],9%
COc1ccccc1C1OC(=O)NC1=O (configuration not stated),Blood sugar lowering,Rattus norvegicus [1],14%
O=C1NC(=O)C(c2ccccc2OCc2ccccc2)O1 (configuration not stated),Blood sugar lowering,Rattus norvegicus [3],11%
C/C=C/Oc1cccc(Cl)c1C1OC(=O)NC1=O (configuration not stated),Blood sugar lowering,Rattus norvegicus [4],inactive
O=C1NC(=O)C(c2ccccc2Cl)O1 (configuration not stated),Blood sugar lowering,Rattus norvegicus [5],11%
CCC1(c2ccccc2)OC(=O)NC1=O (configuration not stated),Blood sugar lowering,Rattus norvegicus [2],inactive
Cc1ccc(C2OC(=O)NC2=O)cc1 (configuration not stated),Blood sugar lowering,Rattus norvegicus [3],10%
COc1ccc(C(N)=O)cc1C1OC(=O)NC1=O (configuration not stated),Blood sugar lowering,Rattus norvegicus [6],inactive
COc1ccc(-c2ccccc2)cc1C1OC(=O)NC1=O (configuration not stated),Blood sugar lowering,Rattus norvegicus [6],inactive
O=C1NC(=O)C(c2ccc(F)cc2)O1 (configuration not stated),Blood sugar lowering,Rattus norvegicus [3],21%
O=C1NC(=O)C(c2c(Cl)cccc2OCc2ccccc2)O1 (configuration not stated),Blood sugar lowering,Rattus norvegicus [6],inactive
O=C1NC(=O)C(c2ccc(OCc3ccccc3)cc2)O1 (configuration not stated),Blood sugar lowering,Rattus norvegicus [3],20%
COc1cccc(F)c1C1OC(=O)NC1=O (configuration not stated),Blood sugar lowering,Rattus norvegicus [7],11%
COc1ccc(Cl)c(C)c1C1OC(=O)NC1=O (configuration not stated),Blood sugar lowering,Rattus norvegicus [5],12%
COc1ccc(C(=O)O)cc1C1OC(=O)NC1=O (configuration not stated),Blood sugar lowering,Rattus norvegicus [6],inactive
COc1ncccc1C(=O)NCCc1ccc(C2OC(=O)NC2=O)cc1 (configuration not stated),Blood sugar lowering,Rattus norvegicus [3],26%
NC1=NC(=O)C(c2ccccc2)O1 (configuration not stated),Blood sugar lowering,Rattus norvegicus [8],inactive
CC(C)Oc1cccc(F)c1C1OC(=O)NC1=O (configuration not stated),Blood sugar lowering,Rattus norvegicus [9],15%
O=C1NC(=O)C(c2ccccc2[N+](=O)[O-])O1 (configuration not stated),Blood sugar lowering,Rattus norvegicus [9],11%
Cl.Nc1ccccc1C1OC(=O)NC1=O (configuration not stated),Blood sugar lowering,Rattus norvegicus [9],15%
O=C(Nc1ccccc1C1OC(=O)NC1=O)NC1CCCCC1 (configuration not stated),Blood sugar lowering,Rattus norvegicus [6],inactive
O=C1NC(=O)C(c2ccccc2C(F)(F)F)O1 (configuration not stated),Blood sugar lowering,Rattus norvegicus [5],11%
COc1ccc(F)cc1C1OC(=O)NC1=O (configuration not stated),Blood sugar lowering,Rattus norvegicus [10],15%
"COc1ccc(Cl)cc1C1OC(=O)NC1=O (single isomer, unassigned; (+))",Blood sugar lowering,Rattus norvegicus [10]; 2.5 mg/kg,12%
O=C1NC(=O)C(c2ccccc2OCCn2ccnc2)O1 (configuration not stated),Blood sugar lowering,Rattus norvegicus [6],inactive
O=C1NC(=O)C(c2ccc3c(c2)OCO3)O1 (configuration not stated),Blood sugar lowering,Rattus norvegicus [3],18%
COc1ccc(N)cc1C1OC(=O)NC1=O (configuration not stated),Blood sugar lowering,Rattus norvegicus [6],inactive
COc1cccc(N)c1C1OC(=O)NC1=O (configuration not stated),Blood sugar lowering,Rattus norvegicus [6],inactive
CCSc1cccc(F)c1C1OC(=O)NC1=O (configuration not stated),Blood sugar lowering,Rattus norvegicus [9],17%
COc1ccc(OC)c(C2OC(=O)NC2=O)c1 (configuration not stated),Blood sugar lowering,Rattus norvegicus [11],inactive
COc1ccc(CCn2ccnc2)cc1C1OC(=O)NC1=O (configuration not stated),Blood sugar lowering,Rattus norvegicus [6],inactive
COc1ccc(Cl)cc1C1OC(=O)NC1=O (configuration not stated),Blood sugar lowering,Rattus norvegicus [7],12%
O=C1NC(=O)C(c2c(Cl)cccc2Cl)O1 (configuration not stated),Blood sugar lowering,Rattus norvegicus [9],21%
COc1cccc(C)c1C1OC(=O)NC1=O (configuration not stated),Blood sugar lowering,Rattus norvegicus [5],10%
COc1ccc(C(C)C)cc1C1OC(=O)NC1=O (configuration not stated),Blood sugar lowering,Rattus norvegicus [11],inactive
COc1ccc(S(=O)(=O)NC(=O)NC2CCCCC2)cc1C1OC(=O)NC1=O (configuration not stated),Blood sugar lowering,Rattus norvegicus [6],inactive
O=C1NC(=O)C(c2cccc(Oc3ccccc3)c2)O1 (configuration not stated),Blood sugar lowering,Rattus norvegicus [3],12%
COc1cc(C2OC(=O)NC2=O)c(Cl)cc1C (configuration not stated),Blood sugar lowering,Rattus norvegicus [11],inactive
O=C1NC(=O)C(c2ccc(Cl)cc2)O1 (configuration not stated),Blood sugar lowering,Rattus norvegicus [12],12%
O=C1NC(=O)C(Cc2ccccc2)O1 (configuration not stated),Blood sugar lowering,Rattus norvegicus [9],9%
O=C1NC(=O)C(c2c(Cl)cccc2[N+](=O)[O-])O1 (configuration not stated),Blood sugar lowering,Rattus norvegicus [6],inactive
Cc1cccc(C)c1C1OC(=O)NC1=O (configuration not stated),Blood sugar lowering,Rattus norvegicus [5],13%
Cc1ccc(F)cc1C1OC(=O)NC1=O (configuration not stated),Blood sugar lowering,Rattus norvegicus [9],19%
O=C1NC(=O)C(c2c(Cl)cccc2-n2cccc2)O1 (configuration not stated),Blood sugar lowering,Rattus norvegicus [11],inactive
O=C1NC(=S)OC1c1ccccc1 (configuration not stated),Blood sugar lowering,Rattus norvegicus [13],17%
COc1ccc(Br)cc1C1OC(=O)NC1=O (configuration not stated),Blood sugar lowering,Rattus norvegicus [1],22%
O=C1NC(=O)C(c2cccc(F)c2)O1 (configuration not stated),Blood sugar lowering,Rattus norvegicus [5],10%
O=C1NC(=O)C(c2ccccc2F)O1 (configuration not stated),Blood sugar lowering,Rattus norvegicus [1],10%
COc1c(F)cc(C)cc1C1OC(=O)NC1=O (configuration not stated),Blood sugar lowering,Rattus norvegicus [5],17%
O=C1NC(=O)C(c2ccccc2)S1 (configuration not stated),Blood sugar lowering,Rattus norvegicus [13],34%
same,Blood sugar lowering,Rattus norvegicus [14],inactive
COc1cc(C2OC(=O)NC2=O)c(C)cc1F (configuration not stated),Blood sugar lowering,Rattus norvegicus [11],inactive
O=C1NC(=O)C(c2c(Cl)cccc2OCC2CC2)O1 (configuration not stated),Blood sugar lowering,Rattus norvegicus [11],inactive
COc1cccc(C2OC(=O)NC2=O)c1 (configuration not stated),Blood sugar lowering,Rattus norvegicus [11],inactive
COc1ccc(C#N)cc1C1OC(=O)NC1=O (configuration not stated),Blood sugar lowering,Rattus norvegicus [9],19%
O=C1NC(=O)C(c2c(F)cccc2F)O1 (configuration not stated),Blood sugar lowering,Rattus norvegicus [9],25%
COc1cccc(C2OC(=O)NC2=O)c1OC (configuration not stated),Blood sugar lowering,Rattus norvegicus [12],12%
COc1cccc(C(F)(F)F)c1C1OC(=O)NC1=O (configuration not stated),Blood sugar lowering,Rattus norvegicus [6],inactive
CCc1ccc(OC)c(C2OC(=O)NC2=O)c1 (configuration not stated),Blood sugar lowering,Rattus norvegicus [9],10%
CSc1cccc(Cl)c1C1OC(=O)NC1=O (configuration not stated),Blood sugar lowering,Rattus norvegicus [9],21%
O=C1NC(=O)C(c2ccccc2NS(=O)(=O)c2ccccc2)O1 (configuration not stated),Blood sugar lowering,Rattus norvegicus [6],inactive
COc1cccc(NC(C)=O)c1C1OC(=O)NC1=O (configuration not stated),Blood sugar lowering,Rattus norvegicus [6],inactive
O=C1NC(=O)C(c2c(F)cccc2C(F)(F)F)O1 (configuration not stated),Blood sugar lowering,Rattus norvegicus [6],inactive
O=C1NC(=O)C(c2cccc(C(F)(F)F)c2)O1 (configuration not stated),Blood sugar lowering,Rattus norvegicus [5],17%
COc1ccc(C2OC(=O)NC2=O)cc1 (configuration not stated),Blood sugar lowering,Rattus norvegicus [3],19%
Nc1ccc(C2OC(=O)NC2=O)cc1 (configuration not stated),Blood sugar lowering,Rattus norvegicus [2],inactive
O=C1NC(=O)C(c2ccc(F)cc2C(F)(F)F)O1 (configuration not stated),Blood sugar lowering,Rattus norvegicus [11],inactive
CCOc1ccc(Cl)cc1C1OC(=O)NC1=O (configuration not stated),Blood sugar lowering,Rattus norvegicus [1],11%
COc1ccc(S(N)(=O)=O)cc1C1OC(=O)NC1=O (configuration not stated),Blood sugar lowering,Rattus norvegicus [4],inactive
COc1cc(C)c(Cl)cc1C1OC(=O)NC1=O (configuration not stated),Blood sugar lowering,Rattus norvegicus [11],inactive
CCOc1ccc(C2OC(=O)NC2=O)cc1 (configuration not stated),Blood sugar lowering,Rattus norvegicus [3],18%
CCOc1ccccc1C1OC(=O)NC1=O (configuration not stated),Blood sugar lowering,Rattus norvegicus [1],15%
COc1ccc(C2OC(=O)NC2=O)c(OC)c1 (configuration not stated),Blood sugar lowering,Rattus norvegicus [9],10%
COc1cccc(OC)c1C1OC(=O)NC1=O (configuration not stated),Blood sugar lowering,Rattus norvegicus [5],12%
COc1c(Cl)cc(F)cc1C1OC(=O)NC1=O (configuration not stated),Blood sugar lowering,Rattus norvegicus [5],15%
O=C1NC(=O)C(c2cccc(Cl)c2)O1 (configuration not stated),Blood sugar lowering,Rattus norvegicus [3],26%
CNC(=O)Nc1ccccc1C1OC(=O)NC1=O (configuration not stated),Blood sugar lowering,Rattus norvegicus [2],inactive
COc1ccc(C)cc1C1OC(=O)NC1=O (configuration not stated),Blood sugar lowering,Rattus norvegicus [10],10%
same,Blood sugar lowering,Rattus norvegicus [5],21%
C=CCOc1cccc(Cl)c1C1OC(=O)NC1=O (configuration not stated),Blood sugar lowering,Rattus norvegicus [10],17%
CCOc1cccc(F)c1C1OC(=O)NC1=O (configuration not stated),Blood sugar lowering,Rattus norvegicus [1],9%
"COc1ccc(Cl)cc1C1OC(=O)NC1=O (single isomer, unassigned; (-))",Blood sugar lowering,Rattus norvegicus [10]; 2.5 mg/kg,26%
COc1ccc(S(=O)(=O)N(C)C)cc1C1OC(=O)NC1=O (configuration not stated),Blood sugar lowering,Rattus norvegicus [11],inactive
CS(=O)(=O)Nc1ccccc1C1OC(=O)NC1=O (configuration not stated),Blood sugar lowering,Rattus norvegicus [6],inactive
CSc1cccc(F)c1C1OC(=O)NC1=O (configuration not stated),Blood sugar lowering,Rattus norvegicus [9],18%
O=C1NC(=O)C(c2c(F)cccc2Cl)O1 (configuration not stated),Blood sugar lowering,Rattus norvegicus [5],12%
Cc1ccccc1C1OC(=O)NC1=O (configuration not stated),Blood sugar lowering,Rattus norvegicus [5],14%
COc1c(C)cc(Cl)cc1C1OC(=O)NC1=O (configuration not stated),Blood sugar lowering,Rattus norvegicus [5],17%
COc1cccc(Cl)c1C1OC(=O)NC1=O (configuration not stated),Blood sugar lowering,Rattus norvegicus [15],11%
